Source: PubChem BioAssay
An excerpt weighted towards active compounds, which were near 2.3% of everything screened.
TRPC6 inh: mouse TRPC6 channel inhibitors, primary screen, cell-based, HEK293, membrane potential dye; Short transient receptor potential channel 6 (Mus musculus), Q61143; ACh-evoked depolarization; hits give low values; B-score at 10 µM; hit rate 1.1% among 310,000;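 active = B-score under library mean minus 3 SD, initial fluorescence not abnormally high, positive integrated signal ratio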;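 also: B-score derived from integrated fluorescence ratio over the kinetic read; more negative B-score means stronger inhibition of depolarization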
TRPC4 inh: inhibitors of mouse TRPC4 channel, primary screen, Fluo4 calcium, HEK293 TRPC4beta/mu-opioid cells | Short transient receptor potential channel 4 (Mus musculus), Q9QUQ5 | DAMGO-evoked Fluo4 calcium flux; hits give low values | B-score at 10 µM | hit rate 0.39% among 300,000;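 active = B-score over 3 SD under the library average, no early fluorescence shift, positive overall ratio signal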
Target sequence (Q9QUQ5 whole entry, looked up): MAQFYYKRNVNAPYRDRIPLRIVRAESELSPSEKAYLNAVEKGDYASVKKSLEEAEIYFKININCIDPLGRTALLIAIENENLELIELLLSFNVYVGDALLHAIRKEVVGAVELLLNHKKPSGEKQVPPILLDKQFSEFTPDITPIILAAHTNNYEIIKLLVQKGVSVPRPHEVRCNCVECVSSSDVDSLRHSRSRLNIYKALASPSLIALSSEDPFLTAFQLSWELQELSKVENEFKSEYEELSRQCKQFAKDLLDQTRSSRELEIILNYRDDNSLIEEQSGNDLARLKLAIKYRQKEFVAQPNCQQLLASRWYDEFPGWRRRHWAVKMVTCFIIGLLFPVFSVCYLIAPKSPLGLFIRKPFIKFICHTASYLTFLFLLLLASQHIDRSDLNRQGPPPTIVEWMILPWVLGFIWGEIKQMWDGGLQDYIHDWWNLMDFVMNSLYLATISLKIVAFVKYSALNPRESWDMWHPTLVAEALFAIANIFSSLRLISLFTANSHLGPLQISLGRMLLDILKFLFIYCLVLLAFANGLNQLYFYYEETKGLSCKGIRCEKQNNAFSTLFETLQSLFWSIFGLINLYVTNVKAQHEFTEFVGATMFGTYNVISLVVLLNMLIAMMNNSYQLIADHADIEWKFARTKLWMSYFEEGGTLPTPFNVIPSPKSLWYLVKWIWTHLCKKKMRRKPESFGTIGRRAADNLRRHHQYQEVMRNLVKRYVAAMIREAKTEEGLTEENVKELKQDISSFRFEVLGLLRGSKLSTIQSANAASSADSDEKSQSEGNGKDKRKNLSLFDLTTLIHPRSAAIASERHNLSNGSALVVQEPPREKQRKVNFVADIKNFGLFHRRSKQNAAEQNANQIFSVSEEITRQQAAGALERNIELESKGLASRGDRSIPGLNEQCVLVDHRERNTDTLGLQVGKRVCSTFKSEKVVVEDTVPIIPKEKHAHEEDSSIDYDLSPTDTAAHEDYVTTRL
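Assay system: Stable TRPC4beta/mu-opioid receptor HEK293 cells | Reagent: DAMGO in two steps, submaximal then maximal | Compound dosing: Single concentration per test compound | Signal: Fluo4 Ca2+ flux fluorescence | Evaluation: Per-well B score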
TRPC6 act: mouse TRPC6 channel activators, primary screen, cell-based, HEK293, membrane potential dye; Short transient receptor potential channel 6 (Mus musculus), Q61143; HEK293-TRPC6 membrane potential dye fluorescence; hits give high values; B-score at 10 µM; hit rate 0.13% among 310,000; AID 2550, 2010;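 active = B-score of the integrated fluorescence ratio above library mean plus 3 SD, and starting fluorescence ratio within library mean plus 5 SD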;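 also: higher score means more depolarization so channel activation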
TRPC4 agonist: activators of mouse TRPC4 channel, primary screen, Fluo4 calcium, HEK293 TRPC4beta/mu-opioid cells; B-score at 10 µM; Fluo4 calcium fluorescence; hits give high values; Short transient receptor potential channel 4 (Mus musculus), Q9QUQ5; hit rate 0.49% among 310,000;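 active = B-score above 5 SD of library B-scores, and initial fluorescence ratio not above library mean plus 5 SD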;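 also: positive B-score marks a calcium rise read as TRPC4 activation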
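Material: TRPC4beta and mu-opioid receptor HEK293 stable cells | Incubation: 45 min room-temperature Fluo4 loading, 110 s read | Detection: Kinetic Fluo4 calcium fluorescence | Measure: Integrated baseline-normalised fluorescence ratio, converted to per-well B score | Benchmarks: Low control buffer alone, high control maximal DAMGO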
TRPC4 PAM: positive allosteric modulators of TRPC4, primary screen, cell-based, mouse TRPC4beta, HEK293 mu-opioid, Fluo-4 calcium | Short transient receptor potential channel 4 (Mus musculus), Q9QUQ5 | DAMGO EC20, Fluo-4 Ca2+ flux; hits give high values | B-score at 10 µM | hit rate 0.42% among 310,000 | AID 2227, 2009;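 active = B-score of calcium response area above 5 SD of library B-scores, with initial fluorescence ratio within 5 SD of library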;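 also: B-score of integrated fluorescence ratio over time as area under calcium response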
TRPC4 sel inh 2: mouse TRPC4 off-target activity of TRPC6 inhibitors, second screen | shares compounds with TRPC6 inh | HEK293 TRPC4/MOR, membrane potential dye fluorescence; channel activated by saturating DAMGO dose | inhibition, % at 10 µM | hit rate 42% among 920 | AID 2776;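 active = compounds whose fluorescence signal differed from control wells by over 3 SD, either direction, in both duplicate plates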
TRPC4 spec: mouse TRPC4 modulation by TRPC6 hits, confirmation, selectivity assay for TRPC6 inhibitor project, cell-based, HEK293 TRPC4/mu-opioid, membrane potential dye; hit rate 61% among 920; activity change, negative = inhibition, % at 10 µM; AID 2777, 2010; shares compounds with TRPC6 inh; membrane potential fluorescence;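 active = rise or fall in signal beyond 3 SD of buffer-only wells in both replicate plates, either sign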;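 also: integrated kinetic ratio of fluorescence range over baseline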
HEK293 MPD ctr 2-1: nonspecific membrane potential effects, parental HEK293, confirmation, counter-screen for TRPC6 inhibitor project, cell-based, second counter screen; AID 2779, 2010; signal change vs control, % at 10 µM; hit rate 31% among 920; shares compounds with TRPC6 inh; parental HEK293 membrane potential dye fluorescence; maximal acetylcholine challenge after compound addition;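 active = membrane potential signal moving either way by over 3 SD of the maximum-effect control, in both duplicate plates, meaning non-specific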
HEK293 MPD ctr-1: membrane potential modulation in parental HEK293, confirmation, counter-screen for TRPC6 inhibitor project, cell-based; AID 2780, 2010; hit rate 60% among 920; parental HEK293 membrane potential dye fluorescence; shares compounds with TRPC6 inh; membrane potential signal change, % at 10 µM;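 active = membrane potential signal shifting up or down by more than 3 SD of buffer-only wells, on both duplicate plates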
HEK293 MPD ctr-2: parental HEK293 membrane potential modulation, confirmation, counter-screen for TRPC6 modulator project, cell-based. shares compounds with TRPC6 inh. membrane potential dye fluorescence. membrane potential signal change, % at 10 µM. hit rate 51% among 2,400;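 active = membrane potential signal moves up or down beyond 5 SD from buffer-only wells, on both duplicate plates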
HEK293 MPD ctr 2-2: second counter-screen for TRPC6 modulators: effect in parental HEK293 cells. hit rate 14% among 2,400. inhibition, % at 10 µM. shares compounds with TRPC6 inh. membrane potential dye fluorescence; after compound, maximal acetylcholine stimulation. AID 488926;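 active = membrane potential signal drops by more than 5 SD from the mean control signal, in both duplicate plates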;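 also: plate controls were acetylcholine ECmax control wells for no effect and buffer only wells for full effect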
TRPC4 ctr mod: TRPC4 modulation by TRPC6 hit compounds, confirmation, selectivity assay for TRPC6 modulator project, cell-based, HEK293 TRPC4/mu-opioid, membrane potential dye, mouse; shares compounds with TRPC6 inh; membrane potential fluorescence; percent change from control (negative = decrease, positive = increase), % at 10 µM; hit rate 69% among 2,400;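 active = membrane potential signal moved up or down beyond 5 SD of buffer control wells, in both duplicate plates, actives on both sides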;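 also: plate controls were assay buffer wells for no effect and DAMGO maximal-effect wells for full effect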
TRPC4 ctr inh 2: mouse TRPC4 off-target activity of TRPC6 modulators, second screen | shares compounds with TRPC6 inh | HEK293 TRPC4/mu-opioid, membrane potential dye fluorescence; stimulated with maximal-effect DAMGO | inhibition, % at 10 µM | hit rate 55% among 2,400 | AID 488928;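 active = drop in membrane potential signal beyond 5 SD of the control wells in both duplicate plates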;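 also: TRPC4 counter screen for TRPC6 hits run under conditions tuned for TRPC6 not TRPC4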
TRPC6 block conf: mouse TRPC6 channel inhibitors, confirmation, HEK293 cells, membrane potential dye, duplicate; shares compounds with TRPC6 inh; ACh-evoked depolarization; inhibition, % at 10 µM; hit rate 43% among 3,300; AID 488960, 2010;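 active = fluorescence ratio falls more than 5 SD below the full-stimulation control mean, in both duplicate runs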;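 also: integrated fluorescence ratio of peak minus minimum over baseline after agonist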
TRPC6 act confirm: mouse TRPC6 channel activators, confirmation, HEK293 cells, membrane potential dye, duplicate; shares compounds with TRPC6 inh; HEK293-TRPC6 membrane potential dye fluorescence, FDSS; activation, % at 10 µM; hit rate 11% among 2,800; AID 488961, 2010;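 active = ratio signal rise beyond 5 SD above unstimulated control wells' mean, seen in both duplicate runs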;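 also: plate controls were buffer EC0 wells for no effect and acetylcholine ECmax response for full effect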
The depositor's hits bear a star; i = inactive; . = no result shown.

SMILES | TRPC6 inh | TRPC4 inh | TRPC6 act | TRPC4 agonist | TRPC4 PAM | HEK293 MPD ctr-2 | HEK293 MPD ctr 2-2 | TRPC4 ctr mod | TRPC4 ctr inh 2 | TRPC6 block conf | TRPC6 act confirm | others
CCOC(=O)c1cnc2c(cnn2C)c1NCCCn1ccnc1 | -7.5* | i | i | i | i | -352%* | 115%* | -52%* | 68%* | 73%* | i
CC(=O)c1cc2c(cc1NC(=O)c1cnc(C)cn1)OCO2 | -11* | i | i | i | i | . | . | . | . | i | i | TRPC4 sel inh 2=74%*;TRPC4 spec=-28%*;HEK293 MPD ctr 2-1=i;HEK293 MPD ctr-1=-412%*
COc1ccc(S(=O)(=O)N(CC(=O)NCc2cccnc2)c2ccc(C)cc2)cc1OC | i | i | i | i | i | . | . | . | . | . | .
CC(=O)Nc1cccc(N2C(=O)CC(Cc3ccccc3)C2=O)c1 (stereo not drawn) | i | i | i | i | i | . | . | . | . | . | .
COc1ccc(-c2[nH]c3ccccc3c2SCCNC(=O)c2ccccc2)cc1 | i | i | i | i | i | . | . | . | . | . | .
Cc1cc(C)c(S(=O)(=O)N2CCN(C(=O)c3cccs3)CC2)c(C)c1 | i | i | i | i | i | . | . | . | . | . | .
O=S(=O)(/N=C(/Nc1cccc2ccccc12)c1ccccc1)c1ccc(F)cc1 | i | i | i | i | i | . | . | . | . | . | .
COc1cc(/C=N/Nc2nncc3ccccc23)cc(OC)c1OC | -7.9* | i | i | i | i | . | . | . | . | i | i | TRPC4 sel inh 2=i;TRPC4 spec=-25%*;HEK293 MPD ctr 2-1=i;HEK293 MPD ctr-1=-458%*
COC(=O)Cn1c(CN2CCc3ccccc3C2)nc2c1c(=O)n(C)c(=O)n2C | i | i | i | i | i | . | . | . | . | . | .
Cc1ccc(NC(=O)CN2C(=O)COc3ccc(S(=O)(=O)N4CCOCC4)cc32)cc1N(C)C | i | i | i | i | i | . | . | . | . | . | .
CCN(CC)CC(=O)Nc1ccc(/C(C)=N/NC2=NCCN2)cc1 | -8* | i | i | i | i | . | . | . | . | i | i | TRPC4 sel inh 2=i;TRPC4 spec=-12%*;HEK293 MPD ctr 2-1=i;HEK293 MPD ctr-1=i
Cc1ccn2cc(-c3ccc(O)c(O)c3)nc2c1 | -5.3* | i | i | i | i | -120%* | i | -23%* | i | i | i
Cc1ccc(-n2c(-c3cccc(C)c3)n[nH]c2=S)cc1 | -18* | i | i | i | i | i | i | i | i | i | i
O=C(CNCCC1=CCCCC1)Nc1ccc(N2CCCCCC2)cc1 | -7.2* | i | i | i | i | . | . | . | . | i | i | TRPC4 sel inh 2=70%*;TRPC4 spec=-12%*;HEK293 MPD ctr 2-1=i;HEK293 MPD ctr-1=-152%*
O=C(c1cccc(F)c1)N1CCN(c2cccc(C(F)(F)F)c2)CC1 | -6* | i | i | i | i | i | i | 16%* | i | 77%* | .
CN(C)CCN(C(=O)CN1C(=O)c2ccccc2C1=O)c1nc2cc3c(cc2s1)OCO3 | i | i | i | i | i | . | . | . | . | . | .
CCCOc1ccc(N2C(=O)CC(N(CCc3ccc(OC)cc3)C(=O)/C=C/C(=O)O)C2=O)cc1 (stereo not drawn) | -10* | i | i | i | i | . | . | . | . | i | i | TRPC4 sel inh 2=i;TRPC4 spec=i;HEK293 MPD ctr 2-1=i;HEK293 MPD ctr-1=i
N#Cc1c(NC(=S)NC(=O)c2ccccc2)sc2c1CCN(CCc1ccccc1)C2 | i | i | i | i | i | . | . | . | . | . | .
CCOC(=O)C1CCCN(Cc2nc(CC3CC3)no2)C1 (stereo not drawn) | i | i | i | i | i | . | . | . | . | . | .
Cc1ccc(OCC(O)CNCc2ccccc2)cc1C (stereo not drawn) | -5.1* | i | i | i | i | 132%* | i | 19%* | 46%* | i | .
COc1cc(-c2nc3ccccn3c2/N=C/c2cc(OC)c(O)cc2Cl)ccc1O | -5.8* | i | i | i | i | i | i | -10%* | 34%* | i | i
CCN(CC)c1ccc(Nc2nc(N3CCOCC3)c3ccccc3n2)cc1 | -5.2* | i | i | i | i | -143%* | i | -32%* | 56%* | i | i
COc1cc(/C=N/NC(=O)CNC(=O)c2ccccc2)ccc1OC(=O)c1cccs1 | -7.6* | i | 13* | i | i | i | i | i | i | i | 82%*
NC(=O)COC(=O)C1c2ccccc2Oc2ccccc21 | i | i | i | i | i | . | . | . | . | . | .
